The record followed here is ChEMBL document CHEMBL4823271, “Synthesis and structure-activity relationship of new chalcone linked 5-phenyl-3-isoxazolecarboxylic acid methyl esters potentially active against drug resistant Mycobacterium tuberculosis” (Eur J Med Chem, 2021).

What is called MIC90 is an inhibitory concentration at the 90% level, which refers to growth in some studies and to a panel of isolates in others. The term MIC denotes the lowest concentration found to suppress growth. Broadly, the CC50 is the concentration that lowers cell viability or growth by half.

Values after ≈ are worked out from the molar mass of the structure shown. Active and inactive are the calls of the source. No cut-off for these calls is given here. Bounds are passed on as bounds.

Series [1] deals with Mycobacterium tuberculosis. Description: Antitubercular activity against Mycobacterium tuberculosis H37Rv assessed as bacterial growth inhibition after 7 days by broth microdilution assay. The class given is functional. Particulars: 168 h, dose 0.03-64 µg/ml, time 7 day. Summed up: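 Compounds were tested in broth microdilution from 64 downward, incubated 37 °C for 7 days, then resazurin (PrestoBlue) added. MIC is the lowest concentration preventing the blue-to-pink change, run in triplicate, reporting the value obtained at least twice of three.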
On the technique in general: Dilution methods test growth across graded concentrations, often in twofold steps.

Series [2] relates to Mycolicibacterium fortuitum. Kind of series: Antimycobacterial activity against Mycobacterium fortuitum ATCC 6841 assessed as visible growth inhibition incubated for 16 to 18 hrs. The class given is functional, organism-based. Particulars: time 16-18 hrs.
The nature of series [3]: Selectivity index, ratio of CC50 for African green monkey Vero cells to MIC for Antitubercular activity against Mycobacterium tuberculosis H37Rv. The class given is toxicity. The note with it: read-out: Selectivity Index. Summed up: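 Selectivity index calculated as Vero CC50 (MTT, 72 h) divided by the H37Rv MIC from the resazurin broth microdilution assay.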
Series [4] relates to Mycobacteroides abscessus. Description: Antimycobacterial activity against Mycobacterium abscessus ATCC 19977 assessed as visible growth inhibition incubated for 16 to 18 hrs. Type of series: functional, organism-based. The note with it: time 16-18 hrs.
A short description of series [5]: Cytotoxicity against African green monkey vero cells assessed as reduction in cell viability measured after 72 hrs by MTT assay. The class given is cell-based. The note with it: chlorocebus sabaeus. A digest of the protocol:
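Vero cells seeded at ~10³ cells/well and grown 24 h at 37 °C, 5% CO₂, then exposed to compound (100 to 5 mg/l) for 72 h. MTT was added […] for 4 h and formazan dissolved in DMSO. CC50 is the lowest concentration giving 50% viability reduction. Doxorubicin was the positive control, run in triplicate.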

In another series the test system is Mycobacteroides chelonae. Kind of series: Antimycobacterial activity against Mycobacterium chelonae ATCC 35752 assessed as visible growth inhibition incubated for 16 to 18 hrs. The class given is functional, organism-based. The note with it: time 16-18 hrs.

As for `Cc1ccc(Nc2nc(-c3cc(C(=O)Nc4ccccn4)no3)c(C)s2)cc1`, in series [1], the MIC90 was found to be 0.06 µg/mL (≈ 0.153 µM).
On to `COC(=O)c1cc(-c2cccc(NC(=O)c3ccc(/C=C/C(=O)c4ccccc4Br)cc3)c2)on1`, for which the outcome (in series [2]; in series [4]; in the series on Mycobacteroides chelonae) was inactive. Further, the minimal inhibitory concentration (MIC) in series [1] is 1 µg/mL (≈ 1.88 µM). The selectivity ratio in series [3] was greater than 40. Besides, the CC50 at 72 h in series [5] was greater than 40 µg/mL.
Turning to `COC(=O)c1cc(-c2cccc(NC(=O)c3ccc(/C=C/C(=O)c4cccc([N+](=O)[O-])c4)cc3)c2)on1`, the outcome (in series [2]; in series [4]; in the series with Mycobacteroides chelonae) was inactive. Moreover, in series [1], the MIC came out at 2 µg/mL (≈ 4.02 µM). Moreover, the selectivity ratio in series [3] was greater than 20. In addition, in series [5], the CC50 at 72 h is greater than 40 µg/mL.
As for `CCOC(=O)c1cc(COc2cc(C(F)(F)F)nc3cc(C(F)(F)F)cc(C(F)(F)F)c23)on1`, in series [1], the MIC is 0.39 µg/mL (≈ 0.776 µM).
As for `COC(=O)c1cc(-c2cccc(NC(=O)c3ccc(/C=C/C(=O)c4cccc(Br)c4)cc3)c2)on1`, the outcome (in series [2]; in series [4]; in the series with Mycobacteroides chelonae) was inactive. Moreover, the minimal inhibitory concentration (MIC) in series [1] was 4 µg/mL (≈ 7.53 µM). For the same molecule, the selectivity ratio in series [3] is greater than 25. Besides, the CC50 at 72 h in series [5] is greater than 100 µg/mL.
Take `COC(=O)c1cc(-c2cccc(NC(=O)c3ccc(/C=C/C(=O)c4cccc(OC)c4)cc3)c2)on1`: the result (in series [2]; in series [4]; in the series on Mycobacteroides chelonae) was inactive. Further, in series [1], the MIC was found to be 2 µg/mL (≈ 4.15 µM). In addition, the selectivity ratio in series [3] is greater than 50. The CC50 at 72 h in series [5] is greater than 100 µg/mL.
For `COC(=O)c1cc(-c2cccc(NC(=O)c3ccc(/C=C/C(=O)c4cccc(F)c4)cc3)c2)on1`, the result (in series [2]; in series [4]; in the series with Mycobacteroides chelonae) was inactive. Moreover, the MIC in series [1] came to 2 µg/mL (≈ 4.25 µM). Moreover, the selectivity ratio in series [3] was greater than 20. Besides, the 50% cytotoxic concentration (CC50) at 72 h in series [5] was greater than 40 µg/mL.
For the molecule `COC(=O)c1cc(-c2cccc(NC(=O)c3ccc(/C=C/C(=O)c4ccc5c(c4)OCO5)cc3)c2)on1`, the result (in series [2]; in series [4]; in the series on Mycobacteroides chelonae) was inactive. The MIC in series [1] turned out to be 2 µg/mL (≈ 4.03 µM). The selectivity ratio in series [3] is greater than 20. The half-maximal cytotoxic concentration (CC50) at 72 h in series [5] was greater than 40 µg/mL.
Take `O=C(/C=C/c1ccc([N+](=O)[O-])o1)c1ccc(N2CCCCC2)cc1`: in series [1], the minimum inhibitory concentration (MIC) came to 0.06 µg/mL (≈ 0.184 µM).
For the molecule `COC(=O)c1cc(-c2cccc(NC(=O)c3ccc(/C=C/C(=O)c4cccnc4)cc3)c2)on1`, the result (in series [2]; in series [4]; in the series with Mycobacteroides chelonae) was inactive. In addition, in series [1], the MIC stood at 64 µg/mL (≈ 141 µM).
Take `COC(=O)c1cc(-c2cccc(NC(=O)c3ccc(/C=C/C(=O)c4cc(OC)c(OC)c(OC)c4)cc3)c2)on1`: the result (in series [2]; in series [4]; in the series with Mycobacteroides chelonae) was inactive. Also, the MIC in series [1] worked out at 1 µg/mL (≈ 1.84 µM). Moreover, in series [3], the selectivity ratio was greater than 50. In addition, in series [5], the CC50 at 72 h was greater than 50 µg/mL.
With `O=C(O)c1ccc(/C=C/C(=O)c2ccc(Cl)cc2)cc1`, the MIC in series [1] stood at 4 µg/mL (≈ 14 µM). Besides, the selectivity ratio in series [3] was less than 10. Also, the CC50 at 72 h in series [5] was less than 10 µg/mL.
For `CCOC(=O)c1cc(-c2cccc(NC(=O)c3cccc(C(F)(F)F)c3)c2)on1`, in series [1], the MIC turned out to be 64 µg/mL (≈ 158 µM).
For `COC(=O)c1cc(-c2cccc(NC(=O)c3ccc(/C=C/C(=O)c4ccccc4O)cc3)c2)on1`, the outcome (in series [2]; in series [4]; in the series on Mycobacteroides chelonae) was inactive. In series [1], the MIC was 16 µg/mL (≈ 34.2 µM).
Consider `CCCOc1ccc(C(=O)/C=C/c2ccc(C(=O)O)cc2)cc1`, for which the MIC in series [1] came out at 32 µg/mL (≈ 103 µM). In addition, the selectivity ratio in series [3] was less than 10. The cytotoxic concentration (CC50) at 72 h in series [5] is less than 10 µg/mL.
Regarding `COC(=O)[C@H](NC(=O)c1cc(COc2ccc3sc(C)nc3c2)on1)c1ccccc1`, in series [1], the MIC was found to be 0.61 µg/mL (≈ 1.39 µM).
For the molecule `COC(=O)c1cc(-c2cccc(NC(=O)c3ccc(/C=C/C(=O)c4ccccc4OC)cc3)c2)on1`, the result (in series [2]; in series [4]; in the series on Mycobacteroides chelonae) was inactive. Also, the MIC in series [1] was 1 µg/mL (≈ 2.07 µM). In addition, the selectivity ratio in series [3] is greater than 40. For the same molecule, the CC50 at 72 h in series [5] was greater than 40 µg/mL.
On to `O=C(O)c1ccc(C(=O)/C=C/c2ccc3ccccc3c2)cc1`, for which the MIC in series [1] was determined as 0.5 µg/mL (≈ 1.65 µM).
Turning to `COC(=O)c1cc(-c2cccc(NC(=O)/C=C/c3ccc(Cl)cc3)c2)on1`, the outcome (in series [2]; in series [4]; in the series on Mycobacteroides chelonae) was inactive. Moreover, the MIC in series [1] stood at 2 µg/mL (≈ 5.22 µM).
For the molecule `CC(C)Cc1ccc(C(=O)/C=C/c2ccc(C(=O)O)cc2)cc1`, the MIC in series [1] was 32 µg/mL (≈ 104 µM). The selectivity ratio in series [3] was less than 10. Also, in series [5], the half-maximal cytotoxic concentration (CC50) at 72 h is less than 10 µg/mL.
Regarding `COc1ccc(OC)c(/C=C/C(=O)c2ccc(Nc3ccnc4cc(Cl)ccc34)cc2)c1`, in series [1], the minimal inhibitory concentration (MIC) came to 3.12 µg/mL (≈ 7.01 µM).
As to `COC(=O)c1cc(-c2cccc(NC(=O)c3ccc(/C=C/C(=O)c4cc(F)ccc4F)cc3)c2)on1`, the result (in series [2]; in series [4]; in the series with Mycobacteroides chelonae) was inactive. The MIC in series [1] came out at 1 µg/mL (≈ 2.05 µM). In addition, the selectivity ratio in series [3] is greater than 40. The CC50 at 72 h in series [5] is greater than 40 µg/mL.
As to `O=C(/C=C/c1ccc(-n2ccnc2)cc1)c1ccc(OCc2cc(F)ccc2F)cc1`, in series [1], the MIC amounted to 0.78 µg/mL (≈ 1.87 µM).
With `COC(=O)c1cc(-c2cccc(NC(=O)c3ccc(/C=C/C(=O)c4ccc(F)cc4)cc3)c2)on1`, the outcome (in series [2]; in series [4]; with Mycobacteroides chelonae) was inactive. In addition, the MIC in series [1] was determined as 4 µg/mL (≈ 8.5 µM). Moreover, in series [3], the selectivity ratio is greater than 5. For the same molecule, the CC50 at 72 h in series [5] is greater than 20 µg/mL.
Regarding `COC(=O)c1cc(-c2cccc(NC(=O)c3ccc(/C=C/C(=O)c4cccs4)cc3)c2)on1`, the result (in series [2]; in series [4]; in the series with Mycobacteroides chelonae) was inactive. For the same molecule, the MIC in series [1] came to 32 µg/mL (≈ 69.8 µM).
Consider `COC(=O)c1cc(-c2cccc(NC(=O)c3ccc(/C=C/C(=O)c4ccc(C)c([N+](=O)[O-])c4)cc3)c2)on1`, for which the outcome (in series [2]; in series [4]; with Mycobacteroides chelonae) was inactive. In addition, in series [1], the MIC stood at 4 µg/mL (≈ 7.82 µM). The selectivity ratio in series [3] is greater than 20. Moreover, the CC50 at 72 h in series [5] was greater than 80 µg/mL.
`O=C(/C=C/c1c[nH]c2ccccc12)c1cccs1`: the minimum inhibitory concentration (MIC) in series [1] came out at 49.9 µg/mL (≈ 197 µM).
On the same count and under the same terms, the value for `CCOC(=O)c1cc(-c2cccc(OCc3cccc(C(F)(F)F)c3)c2)on1` was 0.23 µg/mL (≈ 0.588 µM).
For `COC(=O)c1cc(-c2cccc(NC(=O)c3ccc(/C=C/C(=O)c4ccc(O)cc4)cc3)c2)on1`, the result (in series [2]; in series [4]; in the series on Mycobacteroides chelonae) was inactive. The MIC in series [1] is greater than 64 µg/mL.
As to `CCOC(=O)c1nnn(-c2cccc(NC(=O)c3ccc(/C=C/C(=O)c4ccc(Cl)cc4)cc3)c2)c1C`, the MIC in series [1] is greater than 64 µg/mL. In series [4], the result was inactive.
